Rows were chosen to be rich in hits. Some 1.7% of all compounds tested hit in one or more screens of this group.
IDE cell activ = IDE (human) activation, cell-based; HEK cells, FAbeta-B cleavage, fluorescence polarization; 0% vehicle, 100% cell-free pure enzyme wells; activation, % at 5.96 µM; 0.073% of 340,000 active;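 active = activation above the mean of all tested compounds plus 3 SD, set per screening campaign, cut at about 17% in these data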
Rpn11 inh = Rpn11 (human) deubiquitinase inhibition | O00487 | human 26S proteasome, Ub4-pepOG fluorescence polarization; 20S core pre-blocked with epoxomicin | inhibition, % at 20 µM | 0.59% of 360,000 active | AID 588493;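 active = inhibition at 20 µM, scaled to each plate's controls, above about 33%, limit read from the data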
CSN inh = blocks human CSN-mediated cullin deneddylation | Q92905 | Purified CSN, SCF-Nedd8-OG deneddylation, fluorescence polarization | inhibition, % at 12.5 µM | 0.38% of 360,000 active | AID 651999;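 active = pattern-corrected inhibition above about 35%, with an unprinted fluorescence ratio check between 0.5 and 1.5, limit read from the data, passing the limit was not always enough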;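 note: 0% = enzyme with substrate and 100% = substrate without enzyme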
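Detection – fluorescence polarization · System – HEK293T-derived human Csn5 enzyme · Controls – substrate-only high control, full reaction low control · Timing – 90 min, room temperature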
HNF4A DNA FP = change in binding of human HNF4 alpha to DNA; AID 1224865; HNF4a-FITC DNA binding, fluorescence polarization, 1 h; P41235; 0.3% of 360,000 active; activity change, % at 10 µM; in the data active = activity change above about 30%, passing the limit was not always enough
TPT1 inhibitor = blocks Candida albicans tRNA 2'-phosphotransferase; inhibition, % at 5 µM; recombinant caTPT1, FP RNA substrate dephosphorylation; 0.81% of 300,000 active;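 active = inhibition above the mean of all tested compounds plus 3 SD, set per screening campaign, cut at about 24% in these data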;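 note: plate controls were DMSO alone for no effect and ferristatin control at 100 nM for full effect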
IDE inh = inhibitors of human insulin-degrading enzyme in cells; P14735; 0.41% of 320,000 active; inhibition, % at 5.59 µM; HEK cells, FAbetaB cleavage, fluorescence polarization;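 active = percent inhibition above the average of all tested compounds plus 3 SD, set per screening campaign, cut at about 16% in these data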;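 note: IDE supplied by intact live HEK cells; FP after avidin binding of uncleaved biotin substrate so inhibition keeps polarization high; 0% = DMSO wells and 100% = 60 µM reference IDE inhibitor Ii1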
TPT1 inh confirm = TPT1 (C. albicans) inhibition, confirmation; inhibition, % at 5 µM; recombinant caTPT1, fluorescence polarization, RNase T1 coupled; 74% of 2,400 active; shares compounds with TPT1 inhibitor;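 active = inhibition above the primary screen limit, the mean inhibition of all tested compounds plus 3 SD, cut at about 25% in these data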
RNase T1 inh = counter-screen for TPT1 inhibitors: inhibitors of Aspergillus oryzae RNase T1; shares compounds with TPT1 inhibitor; RNase T1 cleavage, fluorescence polarization, 1536-well; inhibition, % at 5 µM; 83% of 2,400 active;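 active = inhibition above the solvent-only control well mean plus 3 SD, limit set per screening run, cut at about 23% in these data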;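 note: plate controls were DMSO wells with enzyme for no effect and wells without RNase T1 for full effect; inhibitors block cleavage so intact labeled substrate keeps polarization high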
Target sequence (P00651 whole entry, looked up): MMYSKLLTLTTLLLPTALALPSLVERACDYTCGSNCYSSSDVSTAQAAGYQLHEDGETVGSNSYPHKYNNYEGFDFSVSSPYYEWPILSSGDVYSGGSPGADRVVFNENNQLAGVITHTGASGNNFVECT
IDE cell inh cf = confirmation of human insulin-degrading enzyme inhibitors in cells. shares compounds with IDE inh. HEK cells, FAbetaB cleavage, fluorescence polarization. inhibition, % at 5.59 µM. 51% of 1,200 active;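 active = mean inhibition across triplicate wells above the cutoff set by the earlier primary insulin-degrading enzyme screen, cut at about 16% in these data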;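 note: 0% = DMSO wells and 100% = 60 µM reference IDE inhibitor Ii1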
HEK cytotox = kills HEK cells in IDE inhibitor counter-screen; inhibition, % at 5.59 µM; HEK293 cytotoxicity, ATP luminescence; 28% of 1,200 active; shares compounds with IDE inh; in the data active = inhibition above about 22%;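 note: 0% = vehicle wells and 100% = reference cytotoxic drug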
Rpn11 inh conf = Rpn11 inhibition confirmation, single concentration | shares compounds with Rpn11 inh | purified human 26S proteasome, Ub4-pepOG fluorescence polarization; proteasome pretreated with epoxomicin | inhibition, % at 20 µM | 29% of 1,900 active | AID 602318
MMP-2 counter-1 = counter-screen for RPN11 inhibitors: inhibition of human MMP-2; shares compounds with Rpn11 inh; recombinant MMP-2, FRET peptide cleavage fluorescence; inhibition, % at 20 µM; 4% of 1,900 active; AID 602330;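 note: human MMP-2 activated beforehand with APMA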
Target sequence (P08253 whole entry, looked up): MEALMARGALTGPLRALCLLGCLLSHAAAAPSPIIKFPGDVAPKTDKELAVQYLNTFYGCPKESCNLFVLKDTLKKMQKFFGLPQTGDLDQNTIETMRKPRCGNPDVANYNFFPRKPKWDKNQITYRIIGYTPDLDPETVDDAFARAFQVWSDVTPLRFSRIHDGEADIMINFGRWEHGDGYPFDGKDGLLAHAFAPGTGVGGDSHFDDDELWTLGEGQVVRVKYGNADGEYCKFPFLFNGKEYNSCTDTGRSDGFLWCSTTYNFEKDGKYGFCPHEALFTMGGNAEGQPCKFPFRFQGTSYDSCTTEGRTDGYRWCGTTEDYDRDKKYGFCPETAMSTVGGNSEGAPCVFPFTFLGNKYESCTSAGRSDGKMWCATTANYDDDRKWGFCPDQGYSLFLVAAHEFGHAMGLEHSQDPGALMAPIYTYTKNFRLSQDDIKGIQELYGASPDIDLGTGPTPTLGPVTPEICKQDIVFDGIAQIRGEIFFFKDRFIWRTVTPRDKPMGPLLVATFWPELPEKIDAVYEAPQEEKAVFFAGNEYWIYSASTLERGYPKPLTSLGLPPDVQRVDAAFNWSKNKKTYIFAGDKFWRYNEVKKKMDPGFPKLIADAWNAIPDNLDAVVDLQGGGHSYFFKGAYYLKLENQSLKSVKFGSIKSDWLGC
Thrombin inh = counter-screen for RPN11 inhibitors: inhibition of bovine thrombin; shares compounds with Rpn11 inh; bovine thrombin cleavage of Ub4-pepOG, fluorescence polarization; inhibition, % at 20 µM; 13% of 1,900 active; AID 602333;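 active = mean inhibition at least 40% at 20 µM, or signal 3 deviations below plate average, so some actives read negative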;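 note: plate controls were thrombin with DMSO for no effect and buffer wells lacking thrombin for full effect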
CSN5 deneddyl = Csn5 (human) deneddylation inhibition, single-concentration validation; shares compounds with CSN inh; Csn5 deneddylation of SCF-Nedd8OG, fluorescence polarization, 90 min; inhibition, % at 16.6 µM; 62% of 540 active; AID 720654; in the data active = inhibition above about 50%;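 note: 0% = DMSO with enzyme and 100% = no enzyme wells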
MMP-2 counter-2 = blocks human MMP-2 in a CSN deneddylation counter-screen. 33% of 540 active. shares compounds with CSN inh. recombinant MMP-2, FRET substrate fluorescence, 60 min. inhibition, % at 16.6 µM;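 active = corrected plate-normalized z-score of 5 or more, or -5 or less, or inhibition of 15% or more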;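 note: plate controls were DMSO wells with enzyme for no effect and buffer wells lacking MMP-2 for full effect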
Thrombin cntr = thrombin (bovine) inhibition, counter-screen for CSN hits; shares compounds with CSN inh; bovine thrombin cleavage of Ub4-pepOG, fluorescence polarization; inhibition, % at 16.6 µM; 49% of 540 active;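 active = inhibition at or above a set limit, with a fluorescence interference ratio between 0.5 and a set maximum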
* hit, by the source's call; nt = not tested or not shown; + = active, no number. Cut-off read from the data, not from the text of the source, unless noted: active = inhibition above about 40%; inactive = the rest.

SMILES | IDE cell activ | Rpn11 inh | CSN inh | HNF4A DNA FP | TPT1 inhibitor | IDE inh | TPT1 inh confirm | RNase T1 inh | IDE cell inh cf | HEK cytotox | CSN5 deneddyl | MMP-2 counter-2 | Thrombin cntr | others
CCOCCCNC(=O)c1c[nH]c2c(CC)cccc2c1=O | 4 | -8 | -6 | 3 | -3 | 1 | nt | nt | nt | nt | nt | nt | nt
COc1ccc(N=C2NC(=O)/C(=C/c3ccc(O)c(OC)c3)S2)cc1 | -24 | 145* | 37* | 23 | 32* | 25* | 44* | 52* | 32* | 12 | 64* | 0 | 35* | Rpn11 inh conf=49*;MMP-2 counter-1=2;Thrombin inh=68*
O=C(N/N=C/c1cc(Br)cc(Cl)c1O)c1ccc2c(c1)OCO2 | 6 | + | 100* | 17 | 35* | 1 | 33* | 45* | nt | nt | -106 | 29* | 20* | Rpn11 inh conf=198*;MMP-2 counter-1=25;Thrombin inh=13
O=C(NN1C(=O)/C(=C/c2ccc(O)c(O)c2)SC1=S)c1ccccc1 | -43 | nt | 50* | 33 | 31* | 43* | 44* | 57* | 87* | 17 | 63* | 20* | 33*
COc1ccc(-n2c(N)c(C(=O)NCC3CCCO3)c3nc4ccccc4nc32)c(OC)c1 (stereo not given) | 3 | 1 | 2 | 3 | 0 | -3 | nt | nt | nt | nt | nt | nt | nt
COc1cc(/C=C2/SC(=S)N(CC3CCCO3)C2=O)ccc1O (stereo not given) | -95 | nt | 58* | 41* | 39* | 108* | 41* | 51* | 175* | 13 | 65* | -4 | 75*
Cc1c(CCO)c(=O)n(-c2ccccc2)n1S(=O)(=O)c1ccc(Cl)cc1 | 5 | 4 | 6 | -2 | -1 | 3 | nt | nt | nt | nt | nt | nt | nt
Cc1cc2nc3s/c(=C/c4ccc(-c5ccccc5C(=O)O)o4)c(=O)n3c2cc1C | 2 | nt | 99* | 78 | 112* | 4 | 125* | 123* | nt | nt | -19 | -2 | 64*
CC(C)Cn1c(NCCO)nc2ccccc21 | 0 | -3 | -3 | -6 | -2 | 9 | nt | nt | nt | nt | nt | nt | nt
Cn1c(-c2ccc(C=O)s2)nc2c3ccccc3c3ccccc3c21 | -5 | -14 | 47* | -40 | 34* | 3 | 52* | 63* | nt | nt | nt | -18 | -72
COc1ccccc1N=C1NC(=O)/C(=C/c2ccc(N(C)C)cc2)S1 | -70 | nt | 41* | 144 | 119* | 53* | 131* | 125* | 56* | 53* | 153* | -25* | 21*
O=[N+]([O-])c1ccc(N/N=C/c2cn(-c3ccccc3)nc2-c2ccccc2)cc1 | 2 | 48* | 16 | 28 | 118* | 5 | 103* | 111* | nt | nt | nt | nt | nt | Rpn11 inh conf=26;MMP-2 counter-1=-20;Thrombin inh=10
Cc1cc(C)c(S(=O)(=O)N2CCN(C(=O)c3ccc(-n4cncn4)c([N+](=O)[O-])c3)CC2)c(C)c1 | 4 | 2 | -1 | 2 | 2 | -3 | nt | nt | nt | nt | nt | nt | nt
C(=C\c1ccco1)/C1=NN(c2ccccc2)C(c2ccco2)C1 (stereo not given) | -3 | 72* | 84* | 33 | 53* | 4 | 38* | 47* | nt | nt | 62* | -3 | 31* | Rpn11 inh conf=70*;MMP-2 counter-1=7;Thrombin inh=55*
Cc1ccc(C(=O)N(CCC2=CCCCC2)c2c(N)n(Cc3ccccc3)c(=O)[nH]c2=O)o1 | 3 | -5 | 3 | 1 | -1 | -9 | nt | nt | nt | nt | nt | nt | nt
CCC(C)NC(=O)CCn1c(=O)c2cccn2c2ccc(F)cc21 (stereo not given) | -2 | 3 | -1 | -4 | nt | nt | nt | nt | nt | nt | nt | nt | nt
Cc1cc(C)n(CCNC(=O)c2cc(COc3ccc(F)cc3Cl)on2)n1 | 1 | 3 | -2 | 3 | 3 | 2 | nt | nt | nt | nt | nt | nt | nt
O=C(CSc1nc2cc(Cl)ccc2s1)c1cc2ccccc2o1 | -11 | 55* | -2 | 3 | 78* | -2 | 20 | 27* | nt | nt | nt | nt | nt | Rpn11 inh conf=45*;MMP-2 counter-1=31;Thrombin inh=14
Cc1ccc(Sc2ncccc2C(=O)NCC(c2ccc(F)cc2)N2CCOCC2)cc1C (stereo not given) | -2 | 5 | 5 | -1 | -3 | 8 | nt | nt | nt | nt | nt | nt | nt
COc1ccc([C@H]2C[C@H](O)[C@@H](n3cc(C4CC4)nn3)CN2C(=O)C2CCCCC2)cc1 | nt | -1 | 1 | -1 | nt | nt | nt | nt | nt | nt | nt | nt | nt
CCOc1ccc(NC(=O)/C(C#N)=C/c2ccc(N3CCCC3)c(C)c2)cc1 | -9 | nt | 46* | 74 | 83* | 4 | 83* | 89* | nt | nt | 99* | 0 | 25*
COc1ccc(N=Cc2c(O)c3ccccc3n2C(C)=O)cc1 | -22 | nt | 61* | 97* | 122* | -4 | 131* | 128* | nt | nt | 50* | -26 | 56*
CCOC(=O)c1c(C)[nH]c(O)c1C=Nc1ccc(C(F)(F)F)cc1 | 1 | 49* | 0 | 15 | 36* | 3 | 30* | 40* | nt | nt | nt | nt | nt | Rpn11 inh conf=2;MMP-2 counter-1=-1;Thrombin inh=-1
CCc1ccc(NC(=O)C(C)Oc2nnc(-c3cccs3)c(-c3cccs3)n2)cc1 (stereo not given) | 1 | 15 | 5 | -2 | 5 | -4 | nt | nt | nt | nt | nt | nt | nt
CC(C)N1CCc2c(sc(NC(=O)c3ccc(S(=O)(=O)N4CCc5ccccc54)cc3)c2C(N)=O)C1 | -10 | nt | 47* | 53* | 82* | 10 | 84* | 93* | nt | nt | nt | 7 | -84
